Assay results taken from ChEMBL document CHEMBL1141215, “Design, synthesis, and microbiological evaluation of new Candida albicans CYP51 inhibitors” (2005).
Values after ≈ are worked out from the molar mass of the structure shown.

System: Candida albicans
Test: Antifungal activity against Candida albicans
Type: functional
Conditions: CA-6
Procedure, shortened: (§1)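 Broth microdilution per NCCLS M27-A in RPMI 1640 buffered with 0.165 M MOPS, pH 7. Strains were C. albicans CA-6 (vaginal clinical isolate) and C. krusei ATCC 6258. Inocula came from 24 h cultures on Sabouraud dextrose agar at 28 °C, washed in saline and counted by hemocytometer. Serial dilutions ran 0.9–500 µg/mL. MIC was the lowest concentration giving 80% turbidity reduction versus drug-free control.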

Structure (SMILES) | MIC [µg/mL]
CN1C(=O)CSc2ccc(C(O)Cn3ccnc3)cc21 (stereo not drawn) | 62.5 (≈ 216 µM)
CN1C(=O)COc2ccc(C(Cn3ccnc3)OCc3ccc(Cl)cc3)cc21 (stereo not drawn) | 7.8 (≈ 19.6 µM)
CCCCC1Oc2ccc(C(O)Cn3ccnc3)cc2N(C)C1=O (stereo not drawn) | 125 (≈ 379 µM)
CCCCOC1Sc2ccc(C(O)Cn3ccnc3)cc2N(C)C1=O (stereo not drawn) | 31.2 (≈ 86.3 µM)
CCCCC1Sc2ccc(C(O)Cn3ccnc3)cc2N(C)C1=O (stereo not drawn) | 31.2 (≈ 90.3 µM)
CN1C(=O)CSc2ccc(C(Cn3ccnc3)OCc3ccc(Cl)cc3)cc21 (stereo not drawn) | < 1.8
CCCCOC1Oc2ccc(C(O)Cn3ccnc3)cc2N(C)C1=O (stereo not drawn) | 125 (≈ 362 µM)
CN1C(=O)COc2ccc(C(O)Cn3ccnc3)cc21 (stereo not drawn) | 250 (≈ 915 µM)
OC(Cn1cncn1)(Cn1cncn1)c1ccc(F)cc1F [FLUCONAZOLE] | < 1.8

System: Mus musculus
Test: Survival of mouse administered at 14 mg/kg/day, ip
Type: functional, CD1
Conditions: route intraperitoneal
Procedure, shortened: (§2)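 Female CD1 mice (8–10 weeks, 25–30 g), 10 per group, infected iv via lateral tail vein with 1×10^5 C. albicans CA-6 cells (24 h Sabouraud culture at 28 °C, saline-washed). Dosing was ip at 14 mg/kg in DMSO/H2O (1:4), 2 h before infection and then daily for 8 days. Median survival time was compared by Mann–Whitney U test, and dead/total was counted at day 30.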

Structure (SMILES) | Survival [days]
CCCCC1Oc2ccc(C(O)Cn3ccnc3)cc2N(C)C1=O (stereo not drawn) | 9
CCCCOC1Sc2ccc(C(O)Cn3ccnc3)cc2N(C)C1=O (stereo not drawn) | 9
CCCCC1Sc2ccc(C(O)Cn3ccnc3)cc2N(C)C1=O (stereo not drawn) | 9
CCCCOC1Oc2ccc(C(O)Cn3ccnc3)cc2N(C)C1=O (stereo not drawn) | 4
OC(Cn1cncn1)(Cn1cncn1)c1ccc(F)cc1F [FLUCONAZOLE] | 23

System: Pichia kudriavzevii
Test: Antifungal activity against Candida krusei
Type: functional
Conditions: 6258
Procedure, shortened: as §1

Structure (SMILES) | MIC [µg/mL]
CN1C(=O)CSc2ccc(C(O)Cn3ccnc3)cc21 (stereo not drawn) | 250 (≈ 864 µM)
CN1C(=O)COc2ccc(C(Cn3ccnc3)OCc3ccc(Cl)cc3)cc21 (stereo not drawn) | 15.6 (≈ 39.2 µM)
CCCCC1Oc2ccc(C(O)Cn3ccnc3)cc2N(C)C1=O (stereo not drawn) | 125 (≈ 379 µM)
CCCCOC1Sc2ccc(C(O)Cn3ccnc3)cc2N(C)C1=O (stereo not drawn) | 125 (≈ 346 µM)
CCCCC1Sc2ccc(C(O)Cn3ccnc3)cc2N(C)C1=O (stereo not drawn) | 250 (≈ 724 µM)
CN1C(=O)CSc2ccc(C(Cn3ccnc3)OCc3ccc(Cl)cc3)cc21 (stereo not drawn) | 15.6 (≈ 37.7 µM)
CCCCOC1Oc2ccc(C(O)Cn3ccnc3)cc2N(C)C1=O (stereo not drawn) | 31.2 (≈ 90.3 µM)
CN1C(=O)COc2ccc(C(O)Cn3ccnc3)cc21 (stereo not drawn) | 31.2 (≈ 114 µM)
OC(Cn1cncn1)(Cn1cncn1)c1ccc(F)cc1F [FLUCONAZOLE] | 62.5 (≈ 204 µM)

System: Mus musculus
Test: Median survival time in mouse at 14 mg/kg/day, ip
Type: functional, CD1
Conditions: route intraperitoneal
Procedure, shortened: as §2

Structure (SMILES) | MST [days]
CCCCC1Oc2ccc(C(O)Cn3ccnc3)cc2N(C)C1=O (stereo not drawn) | 14
CCCCOC1Sc2ccc(C(O)Cn3ccnc3)cc2N(C)C1=O (stereo not drawn) | 14
CCCCC1Sc2ccc(C(O)Cn3ccnc3)cc2N(C)C1=O (stereo not drawn) | 14
CCCCOC1Oc2ccc(C(O)Cn3ccnc3)cc2N(C)C1=O (stereo not drawn) | 12
OC(Cn1cncn1)(Cn1cncn1)c1ccc(F)cc1F [FLUCONAZOLE] | >30
